Measured values published in ChEMBL document CHEMBL3112583, “Modular construction of quaternary hemiaminal-based inhibitor candidates and their in cellulo assessment with HIV-1 protease” (Bioorg Med Chem, 2013).
Activity calls are given as the source filed them. The calls are words filed in the database; no cut-off is given here.

What was measured:
[1] = biological target: Protease (Human immunodeficiency virus 1) (UniProt Q9YQ12); assay: Inhibition of HIV-1 protease in human T cells assessed as increase in eGFP expression at 0.1 uM after 24 hrs by flow cytometry; format: cell-based; settings: T-cell
BCRP (ABCG2) [2] = biological target: T1, BCRP (ABCG2) (Homo sapiens, UniProt Q9UNQ0); assay: Inhibition of BCRP (unknown origin) expressed in mouse NIH/3T3 cells assessed as inhibition of mitoxatrone efflux at 10 uM after 1 hr by FACS analysis; format: cell-based, NIH3T3; settings: NIH/3T3 cells expressing BCRP, probe mitoxantrone (printed: mitoxatrone)
T1 sequence (Q9UNQ0 whole entry): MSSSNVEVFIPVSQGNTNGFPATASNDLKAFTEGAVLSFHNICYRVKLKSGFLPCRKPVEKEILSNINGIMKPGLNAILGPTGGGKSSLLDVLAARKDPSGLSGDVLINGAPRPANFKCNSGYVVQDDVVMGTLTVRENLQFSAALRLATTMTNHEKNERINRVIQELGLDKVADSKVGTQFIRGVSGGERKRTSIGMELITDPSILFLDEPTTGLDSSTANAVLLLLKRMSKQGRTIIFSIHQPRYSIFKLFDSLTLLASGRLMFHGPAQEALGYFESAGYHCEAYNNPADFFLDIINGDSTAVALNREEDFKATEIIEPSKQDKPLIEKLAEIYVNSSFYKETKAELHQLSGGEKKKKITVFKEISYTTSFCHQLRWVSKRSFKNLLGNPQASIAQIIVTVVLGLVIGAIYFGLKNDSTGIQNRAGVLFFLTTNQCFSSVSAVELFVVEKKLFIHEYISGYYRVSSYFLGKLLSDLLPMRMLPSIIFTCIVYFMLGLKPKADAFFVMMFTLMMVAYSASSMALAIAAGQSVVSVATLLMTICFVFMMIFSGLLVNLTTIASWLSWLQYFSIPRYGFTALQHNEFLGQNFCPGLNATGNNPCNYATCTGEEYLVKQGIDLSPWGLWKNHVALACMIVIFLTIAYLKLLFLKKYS

[3] = Cytotoxicity against human HEK293 cells expressing BCRP assessed as cell survival after 72 hrs by MTT assay
[4] = Cytotoxicity against human HEK293 cells assessed as cell survival after 72 hrs by MTT assay
MDR1 (ABCB1, P-gp) [5] = biological target: T2, MDR1 (ABCB1, P-gp) (Homo sapiens, UniProt P08183); assay: Inhibition of MDR1 (unknown origin) expressed in mouse NIH/3T3 cells assessed as inhibition of mitoxatrone efflux at 2 uM after 1 hr by FACS analysis; format: cell-based; settings: NIH/3T3 cells expressing MDR1, probe mitoxantrone (printed: mitoxatrone)
MDR1 (ABCB1, P-gp) [6] = biological target: T2, MDR1 (ABCB1, P-gp); assay: Inhibition of MDR1 (unknown origin) expressed in mouse NIH/3T3 cells assessed as inhibition of mitoxatrone efflux at 10 uM after 1 hr by FACS analysis; format: cell-based, NIH3T3; settings: NIH/3T3 cells expressing MDR1, probe mitoxantrone (printed: mitoxatrone)
Protease [7] = biological target: T3, Protease (Human immunodeficiency virus 1, UniProt Q9YQ12); assay: Inhibition of HIV-1 recombinant protease using DABCYL-GABA-Ser-Asn-Tyr-Pro-Ile-Val-Gln-EDANS as substrate incubated for 30 mins prior to substrate addition by Dixon plot analysis
Protease [8] = biological target: T3, Protease; assay: Inhibition of HIV-1 recombinant protease using DABCYL-GABA-Ser-Asn-Tyr-Pro-Ile-Val-Gln-EDANS as substrate incubated for 30 mins prior to substrate addition by Hanes plot analysis
[9] = biological target: Protease (Human immunodeficiency virus 1) (UniProt Q9YQ12); assay: Inhibition of HIV-1 protease in human T cells assessed as increase in eGFP expression at >20 uM after 24 hrs by flow cytometry; format: cell-based; settings: T-cell
Procedure, shortened: (§1)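 SupT1 T cells carry an HIV-1 protease–Gal4 fusion under a tetracycline-inducible promoter and a Gal4-responsive eGFP reporter. They were kept in RPMI 1640 with 10% FBS and 1% penicillin/streptomycin at 37 °C in 5% CO₂. Cells were grown 24 h with 1–100 µM compound, with indinavir (0.0001–10 µM) as reference, then induced with […] doxycycline. eGFP was read 48 h later by flow cytometry (ex 488/em 530 nm).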

Protease [10] = biological target: T3, Protease; assay: Inhibition of HIV-1 recombinant protease using DABCYL-GABA-Ser-Asn-Tyr-Pro-Ile-Val-Gln-EDANS as substrate incubated for 30 mins prior to substrate addition by Lineweaver-Burk plot analysis
[11] = Cytotoxicity against mouse NIH/3T3 cells expressing pgp assessed as cell survival at >30 to 50 uM after 72 hrs by MTT assay; format: ADME, cell-based, NIH3T3; settings: NIH/3T3 cells expressing P-gp
BCRP (ABCG2) [12] = biological target: T1, BCRP (ABCG2); assay: Inhibition of BCRP (unknown origin) expressed in mouse NIH/3T3 cells assessed as inhibition of mitoxatrone efflux at 2 uM after 1 hr by FACS analysis; format: cell-based, NIH3T3; settings: NIH/3T3 cells expressing BCRP, probe mitoxantrone (printed: mitoxatrone)
[13] = Cytotoxicity against mouse NIH/3T3 cells assessed as cell survival after 72 hrs by MTT assay
[14] = biological target: Protease (Human immunodeficiency virus 1) (UniProt Q9YQ12); assay: Inhibition of HIV-1 protease in human T cells assessed as increase in eGFP expression at 1 to 100 uM after 24 hrs by flow cytometry; format: cell-based; settings: T-cell; procedure, shortened: as §1
[15] = Cytotoxicity against mouse NIH/3T3 cells assessed as cell survival after 72 hrs by MTT assay; remark: listed apart in the source
[16] = Cytotoxicity against human HEK293 cells expressing BCRP assessed as cell survival after 72 hrs by MTT assay; remark: listed apart in the source
[17] = Cytotoxicity against human HEK293 cells assessed as cell survival after 72 hrs by MTT assay; remark: listed apart in the source
[18] = Cytotoxicity against mouse NIH/3T3 cells expressing pgp assessed as cell survival after 72 hrs by MTT assay; settings: NIH/3T3 cells expressing P-gp
HEK293 [19] = assay: Cytotoxicity against human HEK293 cells assessed as cell survival after 72 hrs by MTT assay; format: cell-based; settings: hek293, 72 h
Procedure, shortened: (§2)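 HEK293 cells stably transfected with BCRP, or with empty vector (HEK293-pcDNA3) as parental control, kept in high-glucose DMEM with 10% FBS, 1% penicillin/streptomycin and 0.75 mg/mL G418, at 37 °C in humidified 5% CO₂. Cells were exposed for 72 h to increasing compound concentrations, and survival was read by MTT colorimetric assay. IC50 is the mean ± sd of at least three independent experiments.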

NIH3T3 = assay: (§3) Cytotoxicity against mouse NIH/3T3 cells expressing pgp assessed as cell survival after 72 hrs by MTT assay; format: ADME, cell-based; settings: nih3t3, 72 h
HEK293 [20] = assay: Cytotoxicity against human HEK293 cells expressing BCRP assessed as cell survival after 72 hrs by MTT assay; format: ADME, cell-based; settings: hek293, 72 h; procedure, shortened: as §2
[21] = Cytotoxicity against mouse NIH/3T3 cells assessed as cell survival after 72 hrs by MTT assay; format: cell-based, NIH3T3
[22] = as §3; format: ADME, cell-based, NIH3T3; settings: NIH/3T3 cells expressing P-gp

T2 sequence (P08183 whole entry): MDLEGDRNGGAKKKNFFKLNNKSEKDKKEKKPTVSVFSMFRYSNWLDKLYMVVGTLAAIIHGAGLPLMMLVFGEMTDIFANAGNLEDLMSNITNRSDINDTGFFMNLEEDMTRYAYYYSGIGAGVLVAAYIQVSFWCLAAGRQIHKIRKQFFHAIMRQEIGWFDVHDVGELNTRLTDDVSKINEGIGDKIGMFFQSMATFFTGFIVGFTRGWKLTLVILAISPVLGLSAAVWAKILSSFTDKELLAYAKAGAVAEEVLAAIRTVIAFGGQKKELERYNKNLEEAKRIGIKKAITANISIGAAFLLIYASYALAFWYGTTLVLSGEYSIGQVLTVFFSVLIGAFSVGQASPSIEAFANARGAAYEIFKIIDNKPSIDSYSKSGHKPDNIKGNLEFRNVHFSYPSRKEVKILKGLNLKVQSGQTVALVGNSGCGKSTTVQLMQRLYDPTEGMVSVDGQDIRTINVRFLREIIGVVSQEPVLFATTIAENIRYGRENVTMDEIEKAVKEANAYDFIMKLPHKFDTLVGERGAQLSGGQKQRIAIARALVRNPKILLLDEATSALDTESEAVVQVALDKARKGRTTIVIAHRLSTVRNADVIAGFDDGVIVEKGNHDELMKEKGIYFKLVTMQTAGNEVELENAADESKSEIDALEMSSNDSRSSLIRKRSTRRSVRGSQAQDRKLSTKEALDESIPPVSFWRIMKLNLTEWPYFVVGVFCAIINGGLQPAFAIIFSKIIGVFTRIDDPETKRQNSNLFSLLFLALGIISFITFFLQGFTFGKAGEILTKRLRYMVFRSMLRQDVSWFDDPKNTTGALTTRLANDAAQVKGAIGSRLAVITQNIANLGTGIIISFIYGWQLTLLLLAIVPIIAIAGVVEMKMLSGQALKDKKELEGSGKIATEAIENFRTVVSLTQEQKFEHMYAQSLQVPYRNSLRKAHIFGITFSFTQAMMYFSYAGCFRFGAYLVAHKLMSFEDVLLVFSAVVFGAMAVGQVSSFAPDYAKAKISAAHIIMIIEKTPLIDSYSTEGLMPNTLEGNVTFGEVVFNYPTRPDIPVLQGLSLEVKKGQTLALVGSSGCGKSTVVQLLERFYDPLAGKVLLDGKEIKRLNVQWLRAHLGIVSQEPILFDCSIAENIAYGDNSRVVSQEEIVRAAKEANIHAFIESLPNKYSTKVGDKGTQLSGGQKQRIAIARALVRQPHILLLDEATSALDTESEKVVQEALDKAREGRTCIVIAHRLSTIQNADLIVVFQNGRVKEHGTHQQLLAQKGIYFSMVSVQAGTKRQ
Sequence of Protease (Human immunodeficiency virus 1) (Q9YQ12 as listed by the source): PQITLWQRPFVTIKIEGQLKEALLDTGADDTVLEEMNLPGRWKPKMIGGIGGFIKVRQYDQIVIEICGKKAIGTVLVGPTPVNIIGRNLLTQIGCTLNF
T3 sequence (Q9YQ12 whole entry): as the sequence (Q9YQ12 as listed by the source) above

Row | SMILES | inhibition at 1 h, 10 µM (BCRP (ABCG2) [2]) | IC50 at 72 h [3] | IC50 at 72 h [4] | inhibition at 1 h, 2 µM (MDR1 (ABCB1, P-gp) [5]) | inhibition at 1 h, 10 µM (MDR1 (ABCB1, P-gp) [6]) | Ki (Protease [7]) | Ki (Protease [8]) | inhibition [9] | Ki (Protease [10]) | IC50 at 72 h [11] | inhibition at 1 h, 2 µM (BCRP (ABCG2) [12]) | IC50 at 72 h [13] | inhibition [14] | further results
1 | CC(C)(C)NC(=O)[C@@H]1CN(Cc2cccnc2)CCN1C[C@@H](O)C[C@@H](Cc1ccccc1)C(=O)N[C@H]1c2ccccc2C[C@H]1O |  |  |  |  |  |  |  |  |  |  |  |  |  | inhibition [1]: Active
2 | O=C[C@H](Cc1ccccc1)NC(=O)N(Cc1cccc(O)c1)N1CCCCC1 | 8.4% | 23.1 µM | 35.3 µM | 4.6% | 4.8% | 144 µM | 242 µM | Active | 272 µM | 43.5 µM | 2.5% | 42.1 µM |  | 
3 | COc1cc2c(cc1OC)CN(CCc1ccc(NC(=O)c3cccc4c(=O)c5cccc(OC)c5[nH]c34)cc1)CC2 |  |  |  | 110% |  |  |  |  |  |  |  |  |  | 
4 | O=C[C@H](Cc1ccccc1)NC(=O)N(Cc1ccccc1)N1CCCCC1 | 0.3% | 34.8 µM | 37.6 µM | 5.5% | 6.4% | 292 µM | 257 µM | Active | 172 µM | 48.6 µM | 0.2% | 42.6 µM |  | 
5 | CN(C)N(Cc1ccccc1)C(=O)N[C@H](C=O)Cc1ccccc1 | 8.1% | 57.2 µM | 56.3 µM | 2.3% | 8.1% | 492 µM | 406 µM |  | 528 µM | 100 µM | 0.2% | 68.8 µM | inactive | 
6 | O=C[C@H](Cc1ccccc1)N(Cc1ccccc1)C(=O)N(Cc1ccccc1)N1CCCCC1 | 8.8% |  |  | 1.8% | 15% | 993 µM | 1120 µM |  | 463 µM |  | 1.8% |  | inactive | IC50 at 72 h [15]: 11.2 µM; IC50 at 72 h [16]: 12.8 µM; IC50 at 72 h [17]: 17.6 µM; IC50 at 72 h [18]: 12.8 µM
7 | O=C[C@H](Cc1ccccc1)NC(=O)N(Cc1ccccc1)N1CCOCC1 | 3.3% |  |  | 7.1% | 11.5% | 996 µM | 366 µM |  | 317 µM |  | 0.2% |  | inactive | Activity (HEK293 [19]): Not Active; Activity (NIH3T3): Not Active; Activity (HEK293 [20]): Not Active; IC50 at 72 h [21]: 79.8 µM
8 | O=C[C@H](Cc1ccc(O)cc1)NC(=O)N(Cc1ccccc1)N1CCCCC1 | 2.5% | 47.9 µM | 52.4 µM | 1.1% | 3% | 306 µM | 342 µM |  | 395 µM | 71.2 µM | 0.9% | 58.6 µM | inactive | 
9 | CC(C)(C)NC(=O)[C@@H]1C[C@@H]2CCCC[C@@H]2CN1C[C@@H](O)[C@H](Cc1ccccc1)NC(=O)[C@H](CC(N)=O)NC(=O)c1ccc2ccccc2n1 |  |  |  |  |  |  |  |  |  |  |  |  |  | Activity (HEK293 [19]): Not Active; IC50 at 72 h [22]: 49 µM; Activity (HEK293 [20]): Not Active; IC50 at 72 h [21]: 37 µM
10 | COc1cccc(CN(C(=O)N[C@H](C=O)Cc2ccccc2)N2CCCCC2)c1 | 8.1% | 37.2 µM | 42.6 µM | 7.7% | 22.7% | 334 µM | 410 µM | Active | 320 µM | 46.8 µM | 0.9% | 39.4 µM |  | 
